Molecules are shown by their SMILES.

From ChEMBL document CHEMBL1123192 (J Med Chem, 1986) come the findings set out here.

The subject of assay [1] is Rattus norvegicus. The experiment in a line: Maximal change in heart rate (HR) measured as pretreatment value at dose of 25 mg/kg in SHR. The format is functional. The method, boiled down:
(§1)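 Spontaneously hypertensive rats; test agent dissolved or dispersed in 0.5% methylcellulose and given by gastric gavage at 5 mL/kg after a 1-h equilibration. Doses ranged from 1 to 100 mg/kg, with 4–8 animals per dose. MABP and HR were monitored for 4 h. Pretreatment values and maximal % change were recorded, and maximal changes were compared with vehicle by Dunnett's t test.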

Assay [2] relates to Rattus norvegicus. The experiment in a line: Maximal change in mean arterial blood pressure (MABP) measured as pretreatment value at dose of 25 mg/kg in SHR. The format is functional. The procedure, abridged: as §1
The target of assay [3] is Beta-1 adrenergic receptor (Cavia porcellus, UniProt B0FL73). Kind of assay: The compound was evaluated for the antagonistic activity against beta-1 adrenergic receptor. The format is functional. Particulars: read-out: pA2 (converted). The procedure, abridged: (§2)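 Isolated tissue suited to each receptor test, held in 10-mL organ baths of Krebs-Henseleit solution at 37 °C and gassed with 95% O2/5% CO2. Antagonism was judged by how several concentrations of test agent altered a cumulative concentration-response curve to a receptor-specific agonist.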
Sequence of Beta-1 adrenergic receptor (B0FL73 whole entry): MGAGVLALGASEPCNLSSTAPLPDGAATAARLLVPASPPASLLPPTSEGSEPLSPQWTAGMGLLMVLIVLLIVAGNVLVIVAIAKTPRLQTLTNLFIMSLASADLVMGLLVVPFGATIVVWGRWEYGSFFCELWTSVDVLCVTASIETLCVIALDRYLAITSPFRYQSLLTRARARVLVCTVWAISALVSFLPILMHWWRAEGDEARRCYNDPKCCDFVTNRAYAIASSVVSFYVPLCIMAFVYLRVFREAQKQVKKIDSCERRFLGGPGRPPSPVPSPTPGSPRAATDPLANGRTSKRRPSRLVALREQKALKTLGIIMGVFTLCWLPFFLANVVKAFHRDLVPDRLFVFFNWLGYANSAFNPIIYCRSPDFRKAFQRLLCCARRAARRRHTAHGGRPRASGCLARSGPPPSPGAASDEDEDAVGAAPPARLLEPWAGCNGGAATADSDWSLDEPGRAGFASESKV

Assay [4] deals with Rattus norvegicus. Kind of assay: Maximal change in heart rate (HR) measured as % change from pretreatment value at dose of 10 mg/kg in SHR. The format is functional. The method, boiled down: as §1
Assay [5] addresses T1, Adrenergic receptor alpha-2 (Rattus norvegicus, UniProt P22086+P19328+P22909).
T1 sequence (P22086 whole entry): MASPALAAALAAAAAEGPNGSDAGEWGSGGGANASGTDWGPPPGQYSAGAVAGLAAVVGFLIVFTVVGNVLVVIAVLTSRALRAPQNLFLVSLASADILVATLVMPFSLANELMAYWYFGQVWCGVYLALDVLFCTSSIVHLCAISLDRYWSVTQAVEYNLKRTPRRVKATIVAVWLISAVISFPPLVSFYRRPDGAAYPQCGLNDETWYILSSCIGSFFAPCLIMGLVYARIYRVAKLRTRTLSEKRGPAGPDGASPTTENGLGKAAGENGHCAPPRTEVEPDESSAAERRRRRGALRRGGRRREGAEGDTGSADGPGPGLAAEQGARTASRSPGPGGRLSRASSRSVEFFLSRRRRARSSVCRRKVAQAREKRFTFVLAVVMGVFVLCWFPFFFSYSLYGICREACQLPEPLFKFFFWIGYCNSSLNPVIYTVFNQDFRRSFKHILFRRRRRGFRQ
T1 sequence (P19328 whole entry): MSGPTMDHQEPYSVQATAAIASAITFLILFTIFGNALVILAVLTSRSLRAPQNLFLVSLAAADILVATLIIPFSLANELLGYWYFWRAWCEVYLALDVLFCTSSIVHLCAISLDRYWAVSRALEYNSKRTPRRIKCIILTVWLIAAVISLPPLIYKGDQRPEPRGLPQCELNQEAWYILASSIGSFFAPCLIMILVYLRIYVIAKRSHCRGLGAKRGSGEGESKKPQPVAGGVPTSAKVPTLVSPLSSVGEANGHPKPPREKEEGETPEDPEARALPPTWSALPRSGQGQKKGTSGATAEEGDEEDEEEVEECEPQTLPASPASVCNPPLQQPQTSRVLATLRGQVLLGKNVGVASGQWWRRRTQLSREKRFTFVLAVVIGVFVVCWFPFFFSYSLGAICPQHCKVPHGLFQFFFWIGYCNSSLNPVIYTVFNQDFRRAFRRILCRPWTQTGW
T1 sequence (P22909 whole entry): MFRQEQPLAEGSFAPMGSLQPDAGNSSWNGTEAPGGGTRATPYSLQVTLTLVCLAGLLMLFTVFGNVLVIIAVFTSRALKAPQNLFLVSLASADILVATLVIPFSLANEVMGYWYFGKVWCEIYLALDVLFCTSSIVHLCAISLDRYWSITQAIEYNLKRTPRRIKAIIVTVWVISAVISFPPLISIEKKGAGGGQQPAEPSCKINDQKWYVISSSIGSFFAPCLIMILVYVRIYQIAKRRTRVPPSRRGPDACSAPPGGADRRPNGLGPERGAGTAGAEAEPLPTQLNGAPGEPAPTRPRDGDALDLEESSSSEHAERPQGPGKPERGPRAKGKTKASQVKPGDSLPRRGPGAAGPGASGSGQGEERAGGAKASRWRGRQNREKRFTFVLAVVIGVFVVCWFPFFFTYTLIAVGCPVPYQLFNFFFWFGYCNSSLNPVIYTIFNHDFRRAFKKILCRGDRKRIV
The experiment in a line: The compound was evaluated for the antagonistic activity against alpha-2 adrenergic receptor. The format is functional.

Assay [6] has as its target Beta-2 adrenergic receptor (Cavia porcellus, UniProt Q8K4Z4). Kind of assay: The compound was evaluated for the antagonistic activity against beta-2 adrenergic receptor. The format is functional. The conditions noted are these: read-out: pA2 (converted). The method, boiled down:
as §2

The test system of assay [7] is Rattus norvegicus. Kind of assay: Maximal change in mean arterial blood pressure (MABP) measured as % change from pretreatment value at dose of 10 mg/kg in SHR. The format is functional. The method, boiled down:
as §1

For a further assay, the species on record is Cavia porcellus. The experiment in a line: Beta-2-adrenoceptor ISA (intrinsic sympathomimetic activity)was measured as relaxant effect against a PGF2-alpha contracted guinea pig trachea at 1x10E-5 M. The format is functional.
Assay [8] relates to Rattus norvegicus. Kind of assay: Maximal change in mean arterial blood pressure (MABP) measured as % change from pretreatment value at dose of 5 mg/kg in SHR. The format is functional. The procedure, abridged: as §1
The target in assay [9] is Beta-1 adrenergic receptor (Cavia porcellus) (UniProt B0FL73). The experiment in a line: Beta-1 adrenergic receptor ISA (intrinsic sympathomimetic activity)using the guinea pig right atria was measured as % increase of positive chronotropic effect (basal spontaneous beating rate) at 1x10E-7 M.
Sequence of Beta-1 adrenergic receptor (Cavia porcellus) (B0FL73 1-467): as the sequence (B0FL73 whole entry) above
Assay [10] concerns Rattus norvegicus. The experiment in a line: Maximal change in mean arterial blood pressure (MABP) measured as % change from pretreatment value at dose of 25 mg/kg. The format is functional. The procedure, abridged:
as §1

Assay [11] relates to Rattus norvegicus. Kind of assay: Maximal change in mean arterial blood pressure (MABP) measured as pretreatment value at dose of 10 mg/kg in SHR. The format is functional. The procedure, abridged:
as §1

The test system of assay [12] is Rattus norvegicus. Kind of assay: Maximal change in heart rate (HR) measured as % change from pretreatment value at dose of 25 mg/kg in SHR. The format is functional. The method, boiled down:
as §1

Assay [13] deals with Rattus norvegicus. Kind of assay: Maximal change in mean arterial blood pressure (MABP) measured as pretreatment value at dose of 5 mg/kg in SHR. The format is functional. The procedure, abridged: as §1
The test system of assay [14] is Rattus norvegicus. Kind of assay: Maximal change in heart rate (HR) measured as pretreatment value at dose of 10 mg/kg in SHR. The format is functional. The procedure, abridged:
as §1

The test system of assay [15] is Rattus norvegicus. Kind of assay: Maximal change in heart rate (HR) measured as % change from pretreatment value at dose of 5 mg/kg in SHR. The format is functional. The method, boiled down: as §1
Assay [16] has as its system Rattus norvegicus. The experiment in a line: TMaximal change in heart rate (HR) measured as pretreatment value at dose of 5 mg/kg in SHR. The format is functional. The procedure, abridged:
as §1

Sequence of Beta-2 adrenergic receptor (Q8K4Z4 whole entry): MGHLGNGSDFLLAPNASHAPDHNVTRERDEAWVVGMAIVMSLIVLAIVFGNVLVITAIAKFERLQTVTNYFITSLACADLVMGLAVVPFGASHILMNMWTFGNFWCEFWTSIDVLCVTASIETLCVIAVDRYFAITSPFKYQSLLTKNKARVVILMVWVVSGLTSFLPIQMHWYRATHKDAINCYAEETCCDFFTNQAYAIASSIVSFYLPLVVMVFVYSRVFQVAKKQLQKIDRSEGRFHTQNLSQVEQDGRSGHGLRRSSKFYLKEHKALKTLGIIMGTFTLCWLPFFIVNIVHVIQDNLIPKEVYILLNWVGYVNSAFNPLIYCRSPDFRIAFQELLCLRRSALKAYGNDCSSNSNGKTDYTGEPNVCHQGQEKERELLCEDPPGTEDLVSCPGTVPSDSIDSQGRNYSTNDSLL

In the case of `CC(CCc1ccccc1)NCC(O)c1ccc(O)c(C(N)=O)c1` (configuration not stated) [LABETALOL], the HR in the assay with Rattus norvegicus [1] came to 437 beats min-1; in the assay on Rattus norvegicus [14], 457 beats min-1; with Rattus norvegicus [16], 424 beats min-1. For the same compound, the MABP with Rattus norvegicus [2] was found to be 163 mmHg; in the assay with Rattus norvegicus [11], 158 mmHg; in the assay with Rattus norvegicus [13], 161 mmHg. Further, the values for the Kb in assay [3] and in [6] were 0.0316 µM and 0.0398 µM, respectively. For the same compound, the Change with Rattus norvegicus [4] was -23%; in the assay with Rattus norvegicus [7], -25%; in the assay listed under Cavia porcellus, 62%; with Rattus norvegicus [8] it was -14%; in assay [9], 0%; with Rattus norvegicus [10], -31%. Moreover, the Change with Rattus norvegicus [12] is on record as -27%; with Rattus norvegicus [15] it was -15%. In assay [5], this compound showed a pA2 of less than 5.

In general, pA2 refers to the negative logarithm of the molar antagonist concentration that doubles the agonist concentration needed for the same response. A low value points to lower antagonist potency.
